Laboratory results published in ChEMBL document CHEMBL3414459, “Phenolic thio- and selenosemicarbazones as multi-target drugs” (Eur J Med Chem, 2015).
Activity calls are given as the source filed them. The rule behind the calls is not given here.

Assays:
[1] = Antioxidant activity assessed as DPPH free radical scavenging activity incubated for 30 mins; assay type: physicochemical
Outline: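 DPPH in HPLC-grade solvent mixed with compound in DMSO at 7 concentrations, or with DMSO alone as control. Kept in the dark at rt for 30 min, then A515 read against a blank. % DPPH remaining = A_sample/A_control × 100, plotted against concentration; EC50 taken from the straight line. Triplicate.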

[2] = Antioxidant activity assessed as H2O2 scavenging activity at 100 uM incubated for 20 mins by phenol red based assay; assay type: physicochemical
Outline: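 Compound at 100 µM final, or DMSO control, in 0.1 M phosphate buffer pH 7.4 with H2O2 and 0.1 M NaCl, incubated in the dark at 37 °C for 20 min. Phenol red (0.2 mg/mL) and horseradish peroxidase (0.1 mg/mL) added, 15 min at 37 °C. NaOH added, 10 min at rt, A610 read. % reduction = (A_control − A_sample)/A_control × 100.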

[3] = Antioxidant activity assessed as inhibition of the lipid peroxidation at 0.74 mM incubated for 24 hrs by ferric thiocyanate method; assay type: physicochemical; conditions: 740 µM
Outline: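 Ferric thiocyanate method at 0.74 mM. 10.0 mM DMSO stock combined with methanolic linoleic acid in 0.2 M phosphate buffer pH 7.0. AAPH added, then 24 h at 50 °C in the dark; DMSO served as control. An aliquot was diluted in H2O–DMSO with NH4SCN and FeCl2 in HCl. After 3 min at rt, A546 read. % inhibition relative to control.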

[4] = Potency index, ratio of IC50 for hydroxytyrosol to IC50 for test compound for antioxidant activity assessed as DPPH free radical scavenging activity incubated for 30 mins
[5] = Pro-oxidant activity assessed as hydroxyl radical generation through deoxyribose degradation by measuring change in absorbance at 0.83 mM by TBARS based spectrophotometry; assay type: ADME; conditions: 830 µM
Outline: (§1)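 Modified Halliwell deoxyribose assay with the compound at the stated concentration in 0.1 M phosphate buffer pH 7.4, with 2-deoxyribose, H2O2, and FeCl3 premixed with EDTA. Heated 1 h at 37 °C, then TBA in NaOH and trichloroacetic acid added and heated 15 min at 100 °C. Cooled, A532 read; DMSO as control. Repeated without deoxyribose to account for TBARS interference.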

[6] = Inhibition of baker's yeast alpha-glucosidase using p-nitrophenyl-alpha-D-glucopyranoside substrate assessed as reduction in p-nitrophenolate formation at 500 uM; conditions: Saccharomyces bayanus
Outline: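 α-Glucosidase in 0.1 M phosphate buffer pH 6.8 with p-nitrophenyl-α-D-glucopyranoside at K_M (250 µM; K_M 0.25 mM). Inhibitor at 500 µM final or DMSO, DMSO 5% v/v.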

[7] = Inhibition of baker's yeast alpha-glucosidase using p-nitrophenyl-alpha-D-glucopyranoside substrate assessed as reduction in p-nitrophenolate formation
Outline: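 Run in 0.1 M phosphate buffer, pH 6.8, with 5% (v/v) DMSO. […] Enzyme started the reaction at 25 °C, and p-nitrophenolate was followed at 400 nm. Percent inhibition came from rates with and without inhibitor. Where inhibition exceeded 50%, Ki and mode were derived by Lineweaver–Burk, using substrate 0.25–4.0 Km and 2–3 fixed inhibitor concentrations.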

[8] = Inhibition of baker's yeast alpha-glucosidase using p-nitrophenyl-alpha-D-glucopyranoside substrate assessed as inhibition constant for enzyme-compound binding by measuring reduction in p-nitrophenolate formation; design: species or system Saccharomyces cerevisiae
Outline: (§2)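 Same α-glucosidase conditions: pH 6.8 phosphate buffer, 25 °C, A400 for p-nitrophenolate, 5% DMSO. Done for inhibitors exceeding 50% inhibition at 500 µM. Rates measured at 5 substrate concentrations from 0.25 to 4.0 K_m, each at a fixed inhibitor concentration, using 2–3 inhibitor concentrations. Lineweaver–Burk double reciprocal plots gave the inhibition mode and constants K_ia (E) and K_ib (ES).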

[9] = Inhibition of baker's yeast alpha-glucosidase using p-nitrophenyl-alpha-D-glucopyranoside substrate assessed as inhibition constant for enzyme-substrate-compound binding by measuring reduction in p-nitrophenolate formation; outline: as §2
[10] = Mixed inhibition of baker's yeast alpha-glucosidase using p-nitrophenyl-alpha-D-glucopyranoside substrate assessed as reduction in p-nitrophenolate formation by Lineweaver-Burk plot; conditions: Saccharomyces bayanus; outline: as §2
A549 = experiment: Antiproliferative activity against human A549 cells after 48 hrs by sulforhodamine B assay; assay type: functional; conditions: A549, 48 h
Outline: (§3)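 Exponentially growing cells trypsinized into penicillin/streptomycin medium, >97% viable by trypan blue. Seeded per well: 10,000 (A549, HBL-100, HeLa, SW1573), 15,000 (T-47D), 20,000 (WiDr). Treatment began day 1, DMSO stocks 40 mM, 0.25% DMSO as control, triplicate, 48 h. Cells fixed with cold TCA 60 min at 4 °C, SRB stained, OD492 read, medium background subtracted.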

[11] = Antiproliferative activity against human HBL100 cells after 48 hrs by sulforhodamine B assay; assay type: functional; conditions: HBL-100, 48 h; outline: as §3
SW1573 = experiment: Antiproliferative activity against human SW1573 cells after 48 hrs by sulforhodamine B assay; assay type: functional; conditions: SW1573, 48 h; outline: as §3
HeLa = experiment: Antiproliferative activity against human HeLa cells after 48 hrs by sulforhodamine B assay; assay type: functional; outline: as §3
T47D = experiment: Antiproliferative activity against human T47D cells after 48 hrs by sulforhodamine B assay; assay type: functional; outline: as §3
WiDr = experiment: Antiproliferative activity against human WiDr cells after 48 hrs by sulforhodamine B assay; assay type: functional; outline: as §3
Saccharomyces bayanus [12] = experiment: Non-competitive inhibition of baker's yeast alpha-glucosidase using p-nitrophenyl-alpha-D-glucopyranoside substrate assessed as reduction in p-nitrophenolate formation by Lineweaver-Burk plot; outline: as §2
[13] = Pro-oxidant activity assessed as hydroxyl radical generation through deoxyribose degradation by measuring change in absorbance at 0.42 mM by TBARS based spectrophotometry; assay type: ADME; conditions: 420 µM; outline: as §1
[14] = Pro-oxidant activity assessed as hydroxyl radical generation through deoxyribose degradation by measuring change in absorbance at 0.17 mM by TBARS based spectrophotometry; assay type: ADME; conditions: 170 µM; outline: as §1
[15] = Pro-oxidant activity assessed as hydroxyl radical generation through deoxyribose degradation by measuring change in absorbance at 0.083 mM by TBARS based spectrophotometry; assay type: ADME; conditions: 83 µM; outline: as §1
Saccharomyces bayanus [16] = experiment: Un-competitive inhibition of baker's yeast alpha-glucosidase using p-nitrophenyl-alpha-D-glucopyranoside substrate assessed as reduction in p-nitrophenolate formation by Lineweaver-Burk plot; outline: as §2
Saccharomyces bayanus [17] = experiment: Potency index, ratio of Ki for acarbose to Ki for compound against baker's yeast alpha-glucosidase using p-nitrophenyl-alpha-D-glucopyranoside substrate assessed as reduction in p-nitrophenolate formation

SMILES | EC50 [1] [µM] | inhibition (INH) [2] | inhibition (INH) [3] | Ratio IC50 [4] | Activity [5] | inhibition [6] | Ki [8] [µM] | Ki [9] [µM] | inhibition [10] | GI50 (A549) [nM] | GI50 [11] [µM] | GI50 (SW1573) [µM] | GI50 (HeLa) [µM] | GI50 (T47D) [µM] | GI50 (WiDr) [µM] | also measured
NNC(=[Se])Nc1cccc2ccccc12 | 6.65 | 56.9% | 21.9% | < 3 | 0.064 | 14% |  |  |  |  |  |  |  |  |  | 
OCCc1ccc(O)c(O)c1 [HYDROXYTYROSOL] | 13.8 |  |  |  |  |  |  |  |  |  |  |  |  |  |  | 
C[C@H]1O[C@H](O[C@H]2[C@H](O)[C@@H](O)[C@@H](O[C@H]3[C@H](O)[C@@H](O)C(O)O[C@@H]3CO)O[C@@H]2CO)[C@H](O)[C@@H](O)[C@@H]1N[C@H]1C=C(CO)[C@@H](O)[C@H](O)[C@H]1O (some centres undefined) [ACARBOSE] |  |  |  |  |  |  |  |  |  |  |  |  |  |  |  | Ki [7]: 77.9 µM
Oc1cc(/C=N/NC(=S)Nc2ccccc2)cc(O)c1O | 7 | 80% | 59.9% | < 3 |  | 70% | 297 | 86.2 | Active | 9300 | 71 | 49 | 32 | 61 | > 100 | 
Oc1ccc(/C=N/NC(=[Se])Nc2ccccc2)cc1O | 8.77 | 69% | 66.5% | < 3 | 0.097 | 81% | 201 |  |  | 2600 | 3.8 | 5.8 | 3.3 | 3.7 | 3.2 | inhibition (Saccharomyces bayanus [12]): Active
Oc1ccc(/C=N/NC(=[Se])Nc2cccc3ccccc23)cc1O | 18.2 | 46.3% | 72% |  | 0.079 | 95% | 57.8 | 69.8 | Active | 1100 | 2.6 | 3.2 | 2.2 | 2.5 | 2.8 | Activity [13]: 0.041; Activity [14]: 0.037; Activity [15]: 0.097
O=Cc1cc(O)c(O)c(O)c1 | 15.3 | 79.1% | Not Active |  |  | inactive |  |  |  | 7300 | 72 | 38 | 16 | 43 | 39 | 
Oc1ccc(/C=N/NC(=S)Nc2ccccc2)cc1 | 90.1 | 79.5% | 5.5% |  | 0.094 | 52% |  | 213 |  | 34000 | 43 | 35 | 42 | 88 | 61 | inhibition (Saccharomyces bayanus [16]): Active
O=Cc1cc(O)c(O)cc1O | 5.97 | 80.3% | 56.1% |  |  | inactive |  |  |  | > 100000 | > 100 | > 100 | > 100 | > 100 | > 100 | 
Oc1ccc(/C=N/NC(=S)Nc2ccccc2)cc1O | 9.27 | 79.3% | 72% | < 3 |  | 68% | 708 | 134 | Active | 1600 | 35 | 24 | 7 | 25 | 27 | 
O=c1[nH]cc(F)c(=O)[nH]1 [FLUOROURACIL] |  |  |  |  |  |  |  |  |  |  | 5.5 | 4.3 | 15 | 47 | 49 | 
O=Cc1ccc(O)c(O)c1 [PROTOCATECHUALDEHYDE] | 6.57 | 78.3% | 35.7% |  |  | inactive |  |  |  | 42000 | > 100 | 54 | 49 | > 100 | > 100 | 
Oc1cc(/C=N/NC(=[Se])Nc2ccccc2)cc(O)c1O | 4.87 | 64% | 65.7% | < 3 |  | 95% | 30.3 | 78.4 | Active | 1500 | 2 | 3.9 | 2.1 | 2.9 | 3.7 | 
Oc1ccc(/C=N/NC(=[Se])Nc2ccccc2)cc1 | 27.8 | 72.5% | 31% |  | 0.087 | 62% | 336 |  |  | 1400 | 13 | 19 | 3.7 | 7.2 | 16 | inhibition (Saccharomyces bayanus [12]): Active
Oc1cc(O)c(/C=N/NC(=[Se])Nc2cccc3ccccc23)cc1O | 10.7 | 4.5% | 43% | < 3 |  | 95% | 33 | 76.8 | Active | 1700 | 4 | 5 | 3 | 3.5 | 5.2 | 
Oc1cc(O)c(/C=N/NC(=S)Nc2ccccc2)cc1O | 13.9 | Not Active | 56.8% |  | 0.067 | 100% | 9.6 |  |  | 1200 | 29 | 30 | 19 | 10 | 30 | inhibition (Saccharomyces bayanus [12]): Active; Ratio Ki (Saccharomyces bayanus [17]): 8
Oc1cc(/C=N/NC(=[Se])Nc2cccc3ccccc23)cc(O)c1O | 8.87 | 38.1% | 24.3% |  | 0.067 | 98% | 154 | 70.3 | Active | 1700 | 2.4 | 2.9 | 2.3 | 2.7 | 3.6 | 
O=Cc1ccc(O)cc1 [4-HYDROXYBENZALDEHYDE] | > 250 | Not Active | Not Active |  |  | inactive |  |  |  | > 100000 | > 100 | > 100 | > 100 | > 100 | > 100 | 
